Shown are actives, neighbours in structure and some others; about 3.5% of the full set was active somewhere.
MrgX1 antag = antagonists of human MrgX1 receptor. MRGX1-HEK293 calcium flux, Fluo-4, BAM8-22 antagonism; active compounds read low. B-score at 10 µM. AID 588676. hit rate 1.3% among 310,000;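 active = calcium-response B-score plate-corrected more than 3 library SD below zero, starting fluorescence within 5 deviations, no agonist response on first addition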;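 also: peak minus trough fluorescence over baseline after final BAM8-22 challenge near maximal dose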
Target sequence (Q96LB2 whole entry, looked up): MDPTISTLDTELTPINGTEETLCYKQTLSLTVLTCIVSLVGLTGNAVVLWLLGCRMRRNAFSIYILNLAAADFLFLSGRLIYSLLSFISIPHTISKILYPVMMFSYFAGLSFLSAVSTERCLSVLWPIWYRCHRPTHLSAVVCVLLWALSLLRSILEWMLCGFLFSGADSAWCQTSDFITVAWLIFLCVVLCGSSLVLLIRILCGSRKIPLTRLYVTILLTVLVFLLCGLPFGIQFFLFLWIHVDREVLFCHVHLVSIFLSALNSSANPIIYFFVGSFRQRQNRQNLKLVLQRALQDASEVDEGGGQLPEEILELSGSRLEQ
MrgX1 PAM = allosterically activates human MrgX1 receptor signaling; Q96LB2; MrgX1-HEK293, Fluo-4 calcium flux, FDSS; active compounds read high; B-score at 10 µM; hit rate 0.63% among 310,000;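 active = plate-corrected calcium response at least 3 library SD above typical, normal starting fluorescence, not activating the receptor alone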;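 also: compound read alongside a low EC10 to EC30 dose of BAM8-22 agonist; peak minus trough fluorescence over baseline measured at the second addition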
RGS4 inh = human RGS4 inhibition. HEK293 M3R/RGS4 inducible, Fluo-4 calcium flux; active compounds read high; triggered by carbachol at its EC20. P49798. B-score at 10 µM. hit rate 0.45% among 310,000;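 active = B-score, a plate-corrected calcium signal, over three deviations above library mean, with baseline fluorescence within five deviations of library mean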;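 also: RGS4 expression induced by doxycycline in cells with stable M3 receptor; B-score is computed from the integrated fluorescence ratio over baseline after carbachol; higher B-score means a larger calcium signal and so more RGS4 inhibition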
Target sequence (P49798 whole entry, looked up): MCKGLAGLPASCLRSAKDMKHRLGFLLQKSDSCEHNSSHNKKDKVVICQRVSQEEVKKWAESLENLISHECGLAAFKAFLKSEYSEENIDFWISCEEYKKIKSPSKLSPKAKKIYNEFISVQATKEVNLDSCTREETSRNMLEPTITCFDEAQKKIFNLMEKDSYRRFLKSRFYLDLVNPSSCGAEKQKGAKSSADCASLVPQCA
RGS4 act = RGS4 potentiation or activation. HEK293 M3R/inducible RGS4, carbachol calcium flux Fluo4; active compounds read low. B-score at 10 µM. hit rate 0.92% among 310,000. AID 463111;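 active = B-score of the integrated calcium signal more than 4 SD below the library mean, with starting fluorescence not abnormally high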;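 also: negative B-score means reduced calcium response which marks RGS4 activation or potentiation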
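test system = M3R-expressing HEK293 line, RGS4 induced by doxycycline | probe or stimulus = carbachol at ECmax as muscarinic agonist stimulus | timing = dye loading 30 min 37 °C, buffer rest 30 min RT | signal = calcium dye Fluo4 fluorescence | evaluation = B score from integrated fluorescence ratio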
MrgX1 ag = activates human MrgX1 receptor signaling; Q96LB2; AID 588627; MrgX1-HEK293 cells, Fluo-4 calcium fluorescence, agonist mode; active compounds read high; hit rate 0.44% among 310,000; B-score at 10 µM;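 active = calcium response B-score plate-corrected fluorescence ratio at least 3 library SD, with starting fluorescence B-score inside 5 SD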
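Material: HEK293 cells stably expressing human MrgX1 receptor | Quantity: 15,000 cells per well | Times: Cells plated overnight, dye loaded 0.5 h 37 °C, 0.5 h room temperature | Measured by: Kinetic Fluo-4 NW fluorescence of intracellular calcium | Control set: Positive and negative controls per plate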
Of the large screens only hits and unclear results are named; the others gave an inactive call.

COCCN(C(=O)COC(=O)Cc1c[nH]c2ccccc12)c1c(N)n(Cc2ccccc2)c(=O)[nH]c1=O	none
Nc1nonc1-c1nc2ccccc2n1CC(=O)O	none
O=C(CSc1nc(-c2ccccc2)c(-c2ccccc2)[nH]1)N1CCN(S(=O)(=O)c2ccccc2)CC1	none
COc1ccc(NC(=O)CSc2nnc(-c3ccncc3)o2)c([N+](=O)[O-])c1	none
Cc1cc(C)c(C)c(OCC(=O)O/N=C(\N)c2ccncc2)c1	MrgX1 PAM 9.8
O=C(Nc1ccc(CN2CCOCC2)cc1)c1cc2ccccc2o1	none
Nc1ncnc2c1ncn2C1O[C@H](CO)[C@@H](O)[C@@H]1O (some centres not stated)	none (no result: RGS4 inh, RGS4 act)
Cn1c(COc2ccc(Cl)cc2)nnc1SCC(=O)NC1CCCC1	none
Cc1ccc(C(=O)N2CCN(C)CC2)cc1[N+](=O)[O-]	none
CCc1nn2c(=O)cc(COc3ccc(/C=C4\C(=N)N5N=C(C)SC5=NC4=O)cc3)nc2s1	MrgX1 antag -4.53, MrgX1 PAM 9.4
O=C(OCC(=O)N1CCCc2ccccc21)c1cccc(S(=O)(=O)N2CCOCC2)c1	none
Cc1ccc(C)c(S(=O)(=O)NCc2ccc(C(=O)NCc3ccccn3)cc2)c1	none
O=C(c1ccncc1)N1N=C(C2CCCCC2)CC1(O)C(F)(F)F (configuration not stated)	RGS4 act -7.4
Cc1ccccc1-n1c(=O)c2c(n3cnnc13)-c1ccccc1CC21CCCCC1	none
COc1ccc(OC)c(S(=O)(=O)N2CCC(C(=O)N3CCCC3)CC2)c1	none
Cc1cccc(NC(=S)NC(=O)/C=C/c2ccco2)c1	MrgX1 PAM 9.09
CCc1nnc(NC(=O)c2nn(-c3ccccc3)nc2C)s1	none
O=C(Nc1ccc([N+](=O)[O-])cc1Cl)c1cc(Cl)ccc1O	none (no result: RGS4 inh, RGS4 act)
O=[N+]([O-])c1cccc(C2CC(c3ccccc3)=NN2c2ccccc2)c1 (configuration not stated)	MrgX1 antag -7.6
OCCC1CN(Cc2nc3ccccc3s2)CCN1C1CCCCC1 (configuration not stated)	MrgX1 antag -5.24
CCOc1cc(C(=O)Nc2ccncc2)cc(OCC)c1OCC	none
Cc1c(CCC(=O)N2CCC[C@H]2C(=O)O)c(=O)oc2c(C)c3oc4c(c3cc12)CCCC4	MrgX1 PAM 7.2
Cn1c2ccc(F)cc2c2nnc(SCC(=O)Nc3cccc(O)c3)nc21	none
COc1ccc(-c2csc(NC(=O)C3CCCO3)n2)cc1 (configuration not stated)	RGS4 act -7
COc1cc2c(cc1OC)C(NC(=O)c1ccc(C)cc1)CC2=O (configuration not stated)	none
Cc1cccc(N2CCN(C(=O)c3cc4cc(F)ccc4[nH]3)CC2)c1C	none
CCCCCC[N+](C)(C)CC/C=C1/c2ccccc2Sc2ccc(Cl)cc21	RGS4 act -9.5
CC1CCCCN1CCNC(=O)c1ccc2c(c1)N(Cc1cccc(Cl)c1)C(=O)c1ccccc1S2=O (configuration not stated)	RGS4 act -8.25
CCOCCOC(=O)C(C)Oc1ccc(Oc2nc(Cl)ccc2Cl)cc1 (configuration not stated)	MrgX1 antag -8.48
Cc1ccc(S(=O)(=O)N2CCC(C(=O)NC3CC(C)(C)NC(C)(C)C3)CC2)cc1C	none
COP(=O)(OC)c1nc(-c2ccc([N+](=O)[O-])cc2)oc1N1CCCCC1	MrgX1 ag 33
O=C(N/N=C/c1ccccn1)c1cccc(S(=O)(=O)Nc2ccccc2Cl)c1	MrgX1 PAM 16.5
COc1ccc(C)cc1Nc1n[n+](-c2ccccc2)c(-c2cc([N+](=O)[O-])cc(OC)c2O)s1	MrgX1 antag -5.97
Cc1onc(-c2c(Cl)cccc2Cl)c1C(=O)N(C)Cc1ccccc1	none
Cc1nn(CC(=O)NCCCc2ccccc2)c(C)c1[N+](=O)[O-]	none
COc1ccc2ccccc2c1/C=N/NC(=O)c1nnn(-c2nonc2N)c1C(C)C	RGS4 act -7.06
O=c1c2ccc(Cl)cc2nc(-c2cccc(C(F)(F)F)c2)n1O	MrgX1 ag 46.7
Cc1c(CCC(=O)N2CCC(C(=O)O)(c3ccccc3)CC2)c(=O)oc2cc3oc4c(c3cc12)CCCC4	MrgX1 antag -6.24
COC(=O)C1=NN(C(=O)c2ccccc2)C(O)(c2ccc([N+](=O)[O-])cc2)C1 (configuration not stated)	MrgX1 ag 53.7
CCOCCCn1c(SCC(=O)Nc2ccc(OC)cc2)nc2ccccc2c1=O	none
COCCNC(=O)CS(=O)Cc1nc(-c2ccccc2C)oc1C (configuration not stated)	MrgX1 antag -5.3
CCN(CC)C(=O)COC(=O)C1=NN(c2cc(C)ccc2C)C(=O)CC1	MrgX1 antag -5.47
COc1ccc(NC(=O)c2ccc(-c3ccc([N+](=O)[O-])cc3)o2)cc1OC	MrgX1 antag -5.27
CC1C(=NO)C(C)C(c2ccccc2)NC1c1ccccc1 (configuration not stated)	none
Nc1nonc1NC(=O)NN=C1CCCCC1	MrgX1 antag -5.88
COc1cc(/C=C2/C(=O)NN(c3ccc(Cl)cc3)C2=O)cc(OC)c1O	MrgX1 ag 44.2
Cc1ccc(N2C(=O)N3[C@H]4c5ccccc5OC[C@@H]4[C@@H](c4ccccc4)[C@@]3(C)C2=O)cc1	none
C#CCOCCOCCOCCNc1nc(N2CCN(C(=O)CCCCCCCCCCNC(=O)[C@H]([C@@H](C)CC)n3cc(CCCCCN)nn3)CC2)nc(N2CCN(C(=O)CCCCCCCCCCNC(=O)[C@H](CO)n3cc(CCCCCN)nn3)CC2)n1	MrgX1 ag 108 (no result: RGS4 inh, RGS4 act)
O=C(CCN1CCN2CCCC2C1)N1c2ccccc2Sc2ccc(Cl)cc21 (configuration not stated)	none
CCN(CC)C1CCN(C(=O)c2cc(COc3ccc(F)cc3Cl)on2)C1 (configuration not stated)	RGS4 act -7
CCc1ccc2c(c1)cc(C)c1nnc(SCC(=O)Nc3cc(OC)c(OC)cc3C(=O)O)n12	none
COc1cc(C(=O)NCC(=O)OC(C)C(=O)Nc2ncc(Cl)cc2Cl)cc(OC)c1OC (configuration not stated)	none
COc1cc(/C=C2\SC(=Nc3ccccc3)N(Cc3ccco3)C2=O)ccc1OC(C)C(=O)O (configuration not stated)	none
C=CCOc1ccccc1/C=c1\sc2nc(=O)c(C)nn2c1=O	MrgX1 ag 28.3
CC1CCN(Cc2nnnn2CCCC(=O)NCCN2CCOCC2)CC1	none
CN(CCOc1ccc(Cl)cc1)C(=O)CN1C(=O)NC2(CCCCC2)C1=O	none
O=C(/C=C/c1ccccc1)c1ccc2c(c1)OCCCCO2	MrgX1 PAM 16
NC(=O)c1ccc(OCC(F)(F)F)nc1	none
Cc1ccccc1OCCn1c(S(=O)(=O)O)nc2c(N)ncnc21	none
Cc1cccc(NC(=O)CN2C(=O)S/C(=C\C(=O)Nc3ccc(Cl)cc3)C2=O)c1	MrgX1 antag -5.7
